Reference: ChEMBL document CHEMBL1142960, “Synthesis and structure-activity relationships for 2,4-dinitrobenzamide-5-mustards as prodrugs for the Escherichia coli nfsB nitroreductase in gene therapy” (J Med Chem, 2007)
pIC50: −log10 of the molar value. ≈ marks a conversion by molar mass, not a printed value.

Tests used:
EMT6 [1] = assay: Antiproliferative activity against mouse wild type EMT6 NTR-ve cells after 18 hrs; format: functional, cell-based; settings: EMT6, 18 h
EMT6 [2] = assay: Antiproliferative activity against mouse EMT6 NTRpuro cells after 18 hrs; format: functional, cell-based; settings: EMT6, 18 h
[3] = Partition coefficient at pH 7.4 by shake-flask method; format: physicochemical; settings: octanol/water
How it was run: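 Octanol-water partition coefficient by shake-flask at pH 7.4, reported with SEM.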

EMT6 [4] = assay: Selectivity ratio of IC50 for EMT6 NTR-ve cells to IC50 forEMT6 NTRpuro cells; format: functional, Mus musculus
V79 [5] = assay: Antiproliferative activity against chinese hamster V79 NTRpuro cells after 18 hrs; format: functional, cell-based; settings: Cricetulus griseus, V79, 18 h
V79 [6] = assay: Selectivity ratio of IC50 for V79 NTR-ve cells to IC50 for V79 NTRpuro cells; format: functional, Cricetulus griseus
WiDr [7] = assay: Antiproliferative activity against human wild type WiDr NTR-ve cells after 18 hrs; format: functional, cell-based
[8] = Stability in alpha MEM at 37 degC after 24 hrs; format: physicochemical; settings: read-out: Stability
How it was run: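 Percent parent compound remaining, by HPLC, after holding in α-MEM with 5% fetal calf serum at 37 °C for 24 h.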

V79 [9] = assay: Antiproliferative activity against chinese hamster wild-type V79 NTR-ve cells after 18 hrs; format: functional, cell-based; settings: Cricetulus griseus, V79, 18 h
WiDr [10] = assay: Antiproliferative activity against human WiDr NTRneo cells after 18 hrs; format: functional, cell-based
[11] = Antiproliferative activity against human Skov3 NTRneo cells after 18 hrs; format: functional, cell-based; settings: SK-OV-3, 18 h
V79 [12] = assay: Clonogenic survival of 3% V79 NTRpuro cells in co-cultures with 97% V79 NTRoua after 5 hrs by MCL assay; format: functional, Cricetulus griseus
How it was run: (§1)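 Multicellular layer cocultures of 3% V79-NTRpuro activators and 97% V79oua NTR-ve targets (ouabain-resistant), exposed to prodrug for 5 h. MCLs were then trypsin-dissociated and plated in ouabain or puromycin selective media for clonogenic survival. C10 (10% survival) interpolated for activators and targets; AC/TC ratio derived. Mean with SEM or range over independent experiments.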

[13] = Solubility in alpha MEM; format: physicochemical
How it was run: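 Solubility (mM) in α-MEM with 5% fetal calf serum at ambient temperature, measured by HPLC.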

[14] = Antiproliferative activity against human wild type Skov3 NTR-ve cells after 18 hrs; format: functional, cell-based
[15] = Selectivity ratio of IC50 for Skov3 NTR-ve cells to IC50 for Skov3 NTRneo cells; format: functional, Homo sapiens
WiDr [16] = assay: Selectivity ratio of IC50 for WiDr NTR-ve cells to IC50 for WiDr NTRneo cells; format: functional, Homo sapiens
V79 [17] = assay: Clonogenic survival of V79 NTRoua cells after 5 hrs by MCL assay; format: functional, Cricetulus griseus
V79 [18] = assay: Clonogenic survival of 97% V79 NTRoua cells in co-cultures with 3% V79 NTRpuro cells after 5 hrs by MCL assay; format: functional, Cricetulus griseus; how it was run: as §1
EMT6 [19] = assay: Antitumor activity against mixed mouse EMT6/EMT6 NTRpuro cells injected in CD1 nude mouse assessed as cell kill at 562 umol/kg, ip in DMSO/PEG after 18 hrs; format: functional
WiDr [20] = assay: Antitumor activity against human 100% WiDr NTRneo tumor cells injected in CD1 nude mouse assessed as growth delay at 562 umol/kg, ip in DMSO/PEG; format: functional
How it was run: (§2)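 WiDr-NTRneo tumours (100% NTR+ve, or 1:9 NTR+ve:NTR-ve mixtures) in CD-1 nude mice, given a single i.p. dose at MTD. Read-out is median growth delay to 15 mm mean diameter, plus tumours not palpable 100 days after treatment. Aziridine given at 200 µmol/kg as positive control in every experiment.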

[21] = Toxicity in ip dosed CD1 nude mouse in DMSO/PEG; format: organism-based; settings: in vivo
How it was run: (§3)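 Maximum tolerated dose (MTD) determined in CD-1 nude mice after a single i.p. injection of prodrug, given in the vehicle named in each line.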

[22] = Toxicity in ip dosed CD1 nude mouse in DMSO; format: organism-based; settings: in vivo; how it was run: as §3
WiDr [23] = assay: Antitumor activity against mixed human 10% WiDr NTRneo/ 90% WiDr tumor cells injected in CD1 nude mouse assessed as growth delay at 1780 umol/kg, ip in DMSO; format: functional; how it was run: as §2
EMT6 [24] = assay: Antitumor activity against mixed mouse EMT6/EMT6 NTRpuro cells injected in CD1 nude mouse assessed as cell kill at 200 umol/kg, ip in DMA/PEG after 18 hrs; format: functional
WiDr [25] = assay: Antitumor activity against human 100% WiDr NTRneo tumor cells injected in CD1 nude mouse assessed as growth delay at 200 umol/kg, ip in DMA/PEG; format: functional; how it was run: as §2
V79 [26] = assay: Clonogenic survival ratio of 3% V79 NTRpuro cells to 97% V79 NTRoua cells in co-culture; format: functional, Cricetulus griseus; how it was run: as §1
[27] = Toxicity in ip dosed CD1 nude mouse in DMA/PEG; format: organism-based; settings: in vivo; how it was run: as §3
WiDr [28] = assay: Antitumor activity against mixed human 10% WiDr NTRneo/ 90% WiDr tumor cells injected in CD1 nude mouse assessed as growth delay at 200 umol/kg, ip in DMA/PEG; format: functional; how it was run: as §2

SMILES | pIC50 (EMT6 [1]) | pIC50 (EMT6 [2]) | logD [3] | Ratio IC50 (EMT6 [4]) | pIC50 (V79 [5]) | Ratio IC50 (V79 [6]) | pIC50 (WiDr [7]) | remaining at 24 h [8] [%] | pIC50 (V79 [9]) | pIC50 (WiDr [10]) | pIC50 [11] | Activity (V79 [12]) [µM] | solubility [13] [µM] | pIC50 [14] | Ratio IC50 [15] | Ratio IC50 (WiDr [16]) | Activity (V79 [17]) [µM] | Activity (V79 [18]) [µM] | LCK (EMT6 [24]) | Activity (WiDr [25]) [days] | other results
NC(=O)c1cc(N(CCOS(N)(=O)=O)CCOS(N)(=O)=O)c([N+](=O)[O-])cc1[N+](=O)[O-] | 3.11 | 5.80 | -0.95 | 491 | 6.06 | 788 | 3.36 | 95 | 3.19 | 5.72 | 5.41 | 9.5 | 1800 (≈ 850 µg/mL) | 3.06 | 265 | 227 | >1800 | 800 |  |  | 
CS(=O)(=O)OCCN(CCBr)c1cc(C(=O)NCCO)c([N+](=O)[O-])cc1[N+](=O)[O-] | 3.66 | 6.70 | 0.46 | 1330 | 6.00 | 620 | 3.71 | 70 | 3.20 | 6.11 | 6.21 |  | 1700 (≈ 849 µg/mL) | 3.54 | 467 | 250 |  |  |  |  | 
O=C(NCCCO)c1cc(N(CCBr)CCBr)c([N+](=O)[O-])cc1[N+](=O)[O-] | 4.18 | 7.30 | 1.81 | 1670 | 6.55 | 135 | 4.25 | 83 | 4.43 | 6.60 | 6.64 | 3 | 170 (≈ 84.7 µg/mL) | 4.14 | 309 | 224 | 100 | 7 |  |  | LCK (EMT6 [19]): >3.44; Activity (WiDr [20]): >83 days; MTD [21]: 562 µmol/kg; MTD [22]: 1780 µmol/kg; Activity (WiDr [23]): 7 days
NC(=O)c1cc(N2CC2)c([N+](=O)[O-])cc1[N+](=O)[O-] [TRETAZICAR] | 4.08 | 7.01 | 0.14 | 947 | 6.59 | 2090 | 4.26 |  | 3.43 | 5.94 | 6.19 | 23 |  | 3.76 | 317 | 51.1 | 1400 | 173 | 3.16 | >88 | Ratio (V79 [26]): 0.14; MTD [27]: 200 µmol/kg; Activity (WiDr [28]): 14 days
O=C(NCCO)c1cc(N(CCBr)CCBr)c([N+](=O)[O-])cc1[N+](=O)[O-] | 4.15 | 7.10 | 1.69 | 871 | 6.37 | 203 | 4.21 | 76 | 4.10 | 6.47 | 6.52 | 5.2 | 320 (≈ 155 µg/mL) | 4.09 | 270 | 182 | 150 | 17 |  |  | 
NC(=O)c1cc(N(CCI)CCI)c([N+](=O)[O-])cc1[N+](=O)[O-] | 4.60 | 7.10 | 2.41 | 332 | 6.70 | 54 | 4.82 | 69 | 4.96 | 6.52 | 6.37 | 1.65 | 40 (≈ 21.4 µg/mL) | 4.52 | 71 | 50 | >20 | 2 | 1.48 | 8 | MTD [27]: 200 µmol/kg
O=C(NCCO)c1cc(N(CCI)CCI)c([N+](=O)[O-])cc1[N+](=O)[O-] |  |  |  |  |  |  | 4.55 | 23 |  | 6.05 |  | 5.5 | 400 (≈ 231 µg/mL) |  |  | 31.7 | 122 | 10 |  |  | 
CS(=O)(=O)c1cc([N+](=O)[O-])c(C(N)=O)cc1N(CCCl)CCCl | 3.41 | 5.41 |  | 101 | 5.02 | 73 | 3.46 |  | 3.12 | 4.59 | 4.82 | 160 | 330 (≈ 127 µg/mL) | 3.01 | 65 | 15 | >1000 | >300 |  |  | 
NC(=O)c1cc(N(CCCl)CCCl)c([N+](=O)[O-])cc1[N+](=O)[O-] | 3.35 | 5.73 | 1.52 | 261 | 4.77 | 42 | 3.15 | 99 | 3.31 | 5.02 | 5.02 | 98 | 750 (≈ 263 µg/mL) | 3.10 | 98 | 93 | >1000 | 120 | 2.29 | 29 | MTD [27]: 200 µmol/kg; Activity (WiDr [28]): 11 days
